Screening results as filed in PubChem.
SENP1 FRET inh = human SENP1 catalytic domain inhibitors, primary screen, biochemical, FRET, uHTS; recombinant SENP1 catalytic domain, CyPet-SUMO1-YPet FRET cleavage; hit rate 0.21% among 360,000; inhibition, % at 10 µM; AID 624204, 2012;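 active = inhibition at least 30% at 10 µM, raw YFP signal under a set limit, fluorescence ratio 0.5 to 1.5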
Target sequence (Q9P0U3 419-644 limits assumed): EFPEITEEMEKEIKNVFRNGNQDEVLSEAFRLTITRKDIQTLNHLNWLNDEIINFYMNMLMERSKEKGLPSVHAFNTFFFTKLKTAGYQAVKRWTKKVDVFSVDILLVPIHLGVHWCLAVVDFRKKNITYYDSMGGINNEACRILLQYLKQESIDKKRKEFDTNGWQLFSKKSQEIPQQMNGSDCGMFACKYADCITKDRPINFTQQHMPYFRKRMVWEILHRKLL
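Assay system – human recombinant His6-tagged SENP1 catalytic domain enzyme · Input – SENP1 enzyme, 20 pM final · Buffer or medium – Tris pH 8 buffer plus EDTA, NaCl, BME, BSA, NP40, catalase · Schedule – 50 min reaction at room temperature · Technique – FRET read of cyan and yellow fluorescence · Control set – no-enzyme wells low, DMSO-plus-enzyme wells high control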
SENP8 block-1 = SENP8 protease inhibitors, primary screen, biochemical, luminescence; Sentrin-specific protease 8 (Homo sapiens), Q96LD8; inhibition, % at 10 µM; purified SENP8, Z-RLRGG-aminoluciferin cleavage; hit rate 1.2% among 330,000; in the data active = inhibition above about 50%
Target sequence (Q96LD8 whole entry, looked up): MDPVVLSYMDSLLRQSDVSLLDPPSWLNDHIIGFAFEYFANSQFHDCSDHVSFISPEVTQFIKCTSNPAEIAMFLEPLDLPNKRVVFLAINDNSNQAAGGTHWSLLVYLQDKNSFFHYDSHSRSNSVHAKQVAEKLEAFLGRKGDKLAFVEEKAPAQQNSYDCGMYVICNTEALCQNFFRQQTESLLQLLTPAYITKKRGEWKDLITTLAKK
SENP8 block-2 = human SENP8 protease inhibitors, primary screen, biochemical, fluorescence, Nedd8 protein substrate, uHTS. Sentrin-specific protease 8 (Homo sapiens), Q96LD8. recombinant SENP8. inhibition, % at 20 µM. hit rate 0.64% among 360,000; in the data active = inhibition mostly above about 40%, no sharp cut-off; inactive = mostly below about 27%
SENP7 inh = SENP7 protease inhibitors, primary screen, biochemical, luminescence, uHTS; Sentrin-specific protease 7 (Homo sapiens), Q9BQF6; recombinant SENP7, Z-RLRGG-aminoluciferin luminescence, 40 min; inhibition, % at 5 µM; hit rate 1.5% among 330,000;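 active = inhibition above about 50% at the single test dose, limit read from the data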
SENP6 inh = SENP6 protease inhibitors, primary screen, biochemical, luminescence, uHTS; inhibition, % at 10 µM; hit rate 1.8% among 330,000; Recombinant SENP6 catalytic domain, aminoluciferin luminescence; Sentrin-specific protease 6 (Homo sapiens), Q9GZR1;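 active = inhibition above about 50% at the single tested dose, limit read from the data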
Hits are given with their value; i = inactive; nt = no result given. The list is not random: actives were taken first. Their share in the collection is about 2.5%.

SMILES	SENP1 FRET inh	SENP8 block-1	SENP8 block-2	SENP7 inh	SENP6 inh
CCN(C(=S)Nc1cccc2ccccc12)c1ccccc1	i	nt	i	nt	nt
O=C(Nc1ccccc1N1CCOCC1)c1cc2ccccc2o1	i	i	i	i	i
O=C(c1ccc(COc2ccc(F)cc2)o1)n1cccn1	i	i	i	i	i
CCN(CC)C(=O)C1=C(C)N(CCC2=CCCCC2)C(=O)C(CC(=O)NCc2ccco2)C1 (stereo not drawn)	i	nt	i	nt	nt
Cc1cc(C(=O)CCC(=O)N(C)CC2COc3ccccc3O2)c(C)s1 (stereo not drawn)	i	nt	i	nt	nt
CC(C)OC(=O)c1ccc(COC(=O)c2cnccn2)cc1	i	i	i	69	59
CCCc1ccc(OCC(=O)O)cc1	i	i	i	i	i
O=C(CSc1nnc(SCc2ccccc2)s1)N/N=C/c1ccc(C(=O)O)cc1	i	51	i	i	i
C=CCn1c(SCC(=O)NCC2CCCO2)nnc1-c1ccncc1 (stereo not drawn)	i	i	i	i	i
O=C(O)c1cc(N/N=C/C=C/c2ccccc2[N+](=O)[O-])ccc1Cl	i	52	i	i	i
Cc1cc[n+](-c2[nH]c(=O)sc2/C=N/N=C(\[O-])c2ccccc2)cc1C	40	nt	i	nt	nt
CCN=c1scc(-c2ccccc2)n1/N=C/c1ccccn1	i	i	i	52	63
O=C(c1cn(Cc2ccccc2)nc1-c1ccccc1)N1CCN(c2ccccn2)CC1	i	i	i	i	i
CSc1nc(S(C)(=O)=O)nc2[nH]c(=O)[nH]c12	i	nt	i	nt	nt
Cc1cc2nc(-c3cccnc3SCC(=O)NC3CC3)[nH]c2cc1C	nt	81.5	nt	90.0	87.8
O=C(c1cnn(-c2ccccc2)c1)c1ccccc1O	i	80.8	i	87.5	85.1
COc1ccc(S(=O)(=O)NCC(c2ccc(F)cc2)N2CCOCC2)cc1Br (stereo not drawn)	i	i	i	i	i
Nc1nn2c(-c3ccccc3)cc(=O)[nH]c2c1N=Nc1ccc(O)cc1	i	i	63	i	i
O=C(NC1=C(Nc2ccc(Cl)cc2)C(=O)c2ccccc2C1=O)c1ccccc1	i	i	52	i	i
N#CCCN(CCC#N)C(=O)C1c2ccccc2Oc2ccccc21	i	i	i	i	i
O=C(/C=C/c1ccccc1)c1c[nH]c2ccccc12	i	i	i	84	58
COc1ccc(S(=O)(=O)/N=C2\C=C(Nc3ccc(O)cc3)C(=O)c3ccccc32)cc1	i	95	90	87	93
Cc1ccc(C(=O)CCC(=O)N(C)CC(=O)Nc2ccccc2Br)cc1	i	i	i	i	i
O=c1cc2c(=O)oc3cc(O)c(O)oc3c2c(O)c1O	30	nt	i	nt	nt
CCCCN1C(=O)/C(=C/C=C2\Oc3ccccc3N2CC)SC1=S	i	nt	i	nt	nt
SMILES	SENP1 FRET inh	SENP8 block-1	SENP8 block-2	SENP7 inh	SENP6 inh
Cc1cc(SCC(=O)NCC2CCCO2)nc2ccccc12 (stereo not drawn)	57	i	i	i	i
O=C1CNCc2[nH]c3ccccc3c2N1c1ccccc1	i	i	i	i	i
CCCN1C(=O)/C(=C/c2ccco2)SC1=Nc1ccc(OC)cc1	i	i	48	i	i
Cc1ccc2[nH]c(O)c(N=Nc3nc4ccccc4s3)c2c1	35	i	i	i	i
O=C(Cn1cc(SCc2cccc(Cl)c2)c2ccccc21)N1CCOCC1	i	i	i	55	i
CC(C)CC(=O)N1CC=CC[C@@H](c2ccc(Cl)cc2)N(Cc2ccc(Cl)cc2)C(=O)[C@@H]1Cc1ccccc1	i	nt	i	nt	nt
Cc1cc(C(=O)CN2C(=O)C(=O)N(CC(C)C)C2=O)c(C)n1C1CC1	i	i	i	i	i
Cc1nn(-c2ccccc2)c(N2CCCC2)c1/C=N/Nc1ccc(S(N)(=O)=O)cc1[N+](=O)[O-]	i	i	48	i	i
c1ccc(-c2ccccn2)nc1	i	i	i	i	i
Cc1ccc(C(=O)c2coc3c2C(=O)C(=O)c2ccccc2-3)cc1	i	i	56	i	i
Nc1cccc(C(=O)N/N=C/c2ccsc2)c1	i	i	i	i	i
CCCOc1ccc(N)cc1N	i	51.5	i	i	i
COc1ccccc1-c1nc2ccccc2nc1-c1ccccc1OC	i	i	i	i	i
CCn1c(CC(=O)Nc2ccc(OC)cc2)nnc1SCC(=O)N1CCOCC1	i	i	i	i	i
Cc1ccc(S(=O)(=O)Nc2ccc3nc(C)sc3c2)cc1	i	i	i	i	i
COc1ccc(S(=O)(=O)N2CCCOC2CNC(=O)C(=O)NCc2ccncc2)cc1 (stereo not drawn)	i	i	i	i	i
Cc1nc(-c2ccc(Br)cc2)ccc1C(=O)O	i	i	i	i	75
O=[N+]([O-])c1cccc(-c2ccc(C(=S)N3CCN(c4ccccc4)CC3)o2)c1	i	i	32	i	i
CCOC(=O)c1ccc(NC(=O)N2CCc3ccccc3C2)cc1	i	i	i	i	i
N/C(=N\N=C\c1ccc(O)c(O)c1)c1nonc1N	i	96	i	99	99
Cc1ccc(S(=O)(=O)NCC(=O)OCC(=O)c2ccc(Cl)s2)cc1	i	i	i	i	i
Cc1ccc2c(c1)N=C(c1ccccc1)CC(C(Cl)Cl)=N2	i	53	i	i	74
Cc1ccc2c(c1)sc(-c1ccc(N(C)C)cc1)[n+]2C	i	i	i	i	i
Cc1ccc(C(=O)N/N=C/c2ccc3c(c2)OCO3)o1	i	i	i	59	61
CN(c1ccc(C(=O)N2CCN(Cc3ccccc3)CC2)cc1)S(=O)(=O)c1ccc(Cl)cc1	i	i	i	i	i
CCOc1ccc(S(=O)(=O)NC(C)C(=O)NCc2ccc3c(c2)OCO3)cc1 (stereo not drawn)	i	i	i	i	i
O=C(CCC(=O)c1ccccc1)Nc1ccccc1OC(F)F	i	i	i	i	i
CCOc1ccc(NC(C)c2cc(Cl)ccc2O)cc1 (stereo not drawn)	i	i	46	i	i
CCC(=NNS(=O)(=O)c1ccc(C)cc1)c1ccc(OC)c(C)c1	i	nt	i	nt	nt
CCCCNC(=O)C[C@@H]1C[C@@]2(C(=O)OCC)CCCC=C2N(Cc2ccco2)C1=O	i	nt	i	nt	nt
